According to ChEMBL document CHEMBL3865824, “New (E)-1-alkyl-1H-benzo[d]imidazol-2-yl)methylene)indolin-2-ones: Synthesis, in vitro cytotoxicity evaluation and apoptosis inducing studies” (Eur J Med Chem, 2016):
pIC50: −log10 of the molar value. Activity calls are given as the source filed them. The calls are words filed in the database; no cut-off is given here.

What was measured:
MDA-MB-231 [1] = experiment: Induction of apoptosis in human MDA-MB-231 cells assessed as decrease in Bcl2 expression after 24 hrs by Western blot analysis; format: functional, cell-based
In short: (§1)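 MDA-MB-231 treated at 1, 2 or 4 µM for 24 h. Whole-cell extracts prepared in RIPA buffer. Blots probed with rabbit anti-caspase-3, anti-Bcl2 and anti-β-actin (1:1000) and anti-Bax (1:500), then HRP secondaries and ECL detection. Membranes stripped and reprobed. Bands quantified by densitometry as fold change versus control. Mean ± SEM, n=3.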

[2] = Cytotoxicity against […] cells assessed as reduction in cell viability after 48 hrs by MTT assay; format: functional, cell-based; settings: 4T1, 48 h
In short: (§2)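 Cells grown in DMEM or MEM with 10% FBS at 37 °C, 5% CO2. Seeded at 1×10^4 cells/well, incubated 48 h, then exposed to compound for 48 h with vehicle control. MTT (5 mg/mL stock) added for 4 h; formazan dissolved in DMSO, absorbance read at 570 nm. Preliminary screen at 50 µM. Compounds giving >50% inhibition were tested for dose-response curves; IC50 derived by linear regression of % inhibition versus concentration. Mean of three independent experiments in triplicate.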

[3] = Selectivity ratio of IC50 for human MCF10A cells to IC50 for human DU145 cells; format: ADME, cell-based, MCF-10A; settings: MCF10A cells versus DU145 cells, read-out: Ratio IC50
MDA-MB-231 [4] = experiment: Induction of apoptosis in human MDA-MB-231 cells assessed as increase in cleaved PARP expression after 24 hrs by Western blot analysis; format: functional, cell-based; in short: as §1
MDA-MB-231 [5] = experiment: Induction of apoptosis in human MDA-MB-231 cells assessed as loss of mitochondrial membrane potential at 2 uM after 24 hrs by rhodamine-123 -based spectrofluorometric analysis relative to control; format: functional
In short: (§3)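 MDA-MB-231 cells were plated at 5×10^5 cells/mL in 6-well plates, left to adhere overnight, then treated 24 h at 1, 2 and 4 μM. Cells were trypsinized, washed in PBS and loaded with rhodamine-123 (10 μg/mL) in PBS for 30 min at room temperature. After two PBS washes, fluorescence was read by spectrofluorometer (ex 480/em 530 nm). Loss is expressed against control; three independent experiments in triplicate.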

[6] = Selectivity ratio of IC50 for human MCF10A cells to IC50 for human MDA-MB-231 cells; format: ADME, cell-based, MCF-10A; settings: MCF10A cells versus MDA-MB-231 cells, read-out: Ratio IC50
MDA-MB-231 [7] = experiment: Induction of apoptosis in human MDA-MB-231 cells assessed as cell wall deformation at 1 to 4 uM after 24 hrs by phase contrast microscopic analysis; format: functional, cell-based
In short: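 MDA-MB-231 treated at 1, 2 or 4 µM for 24 h. Morphology examined and photographed by phase contrast microscopy against untreated control cells.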

[8] = Selectivity ratio of IC50 for human MCF10A cells to IC50 for human A549 cells; format: ADME, cell-based; settings: MCF10A cells versus A549 cells, read-out: Ratio IC50
[9] = Cytotoxicity against […] cells assessed as growth inhibition at 50 uM after 48 hrs by MTT assay relative to control; format: functional; settings: Mus musculus, 4T1, 48 h; read-out: GI; in short: as §2
[10] = Cytotoxicity against human A549 cells assessed as reduction in cell viability after 48 hrs by MTT assay; format: functional, cell-based; settings: A549, 48 h; in short: as §2
MDA-MB-231 [11] = experiment: Induction of apoptosis in human MDA-MB-231 cells assessed as early apoptotic cells after 24 hrs by Annexin V-FITC/propidium iodide-staining based FACS analysis; format: functional, cell-based
MDA-MB-231 [12] = experiment: Induction of apoptosis in human MDA-MB-231 cells assessed as increase in Bax expression after 24 hrs by Western blot analysis; format: functional, cell-based; in short: as §1
MDA-MB-231 [13] = experiment: Induction of apoptosis in human MDA-MB-231 cells assessed as late apoptotic cells at 2 uM after 24 hrs by Annexin V-FITC/propidium iodide-staining based FACS analysis (reference value: 3.6 %); format: functional
MDA-MB-231 [14] = experiment: Induction of apoptosis in human MDA-MB-231 cells assessed as viable cells at 2 uM after 24 hrs by Annexin V-FITC/propidium iodide-staining based FACS analysis (reference value: 89.5 %); format: functional; settings: MDA-MB-231, 24 h, read-out: Activity
MDA-MB-231 [15] = experiment: Induction of apoptosis in human MDA-MB-231 cells assessed as necrotic cells at 2 uM after 24 hrs by Annexin V-FITC/propidium iodide-staining based FACS analysis (reference value: 2.8 %); format: functional
[16] = Cell cycle arrest in human MDA-MB-231 cells assessed as accumulation at G0/G1 phase at 4 uM after 24 hrs by propidium iodide staining based FACS analysis (reference value: 50.4 %); format: functional
In short: (§4)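 MDA-MB-231 at 1×10^6 cells/well treated with 1, 2 or 4 µM for 24 h, with a DMSO control. Cells harvested by trypsin, washed with PBS and fixed in 70% ethanol for 30 min at 4 °C. Stained 15 min at room temperature in the dark with PI buffer containing Triton X and DNase-free RNase A. Analysed by flow cytometry; G0/G1, S and G2/M fractions quantified.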

[17] = Cytotoxicity against human PC3 cells assessed as growth inhibition at 50 uM after 48 hrs by MTT assay relative to control; format: functional; settings: PC-3, 48 h, read-out: GI; in short: as §2
MDA-MB-231 [18] = experiment: Induction of apoptosis in human MDA-MB-231 cells assessed as loss of mitochondrial membrane potential at 1 uM after 24 hrs by rhodamine-123 -based spectrofluorometric analysis relative to control; format: functional; in short: as §3
[19] = Cytotoxicity against human MCF10A cells assessed as reduction in cell viability after 48 hrs by MTT assay; format: toxicity, cell-based, MCF-10A; in short: as §2
[20] = Cell cycle arrest in human MDA-MB-231 cells assessed as accumulation at G0/G1 phase at 2 uM after 24 hrs by propidium iodide staining based FACS analysis (reference value: 50.4 %); format: functional; in short: as §4
[21] = Cytotoxicity against human MCF7 cells assessed as growth inhibition at 50 uM after 48 hrs by MTT assay relative to control; format: functional; settings: MCF7, 48 h, read-out: GI; in short: as §2
[22] = Cytotoxicity against human DU145 cells assessed as reduction in cell viability after 48 hrs by MTT assay; format: functional, cell-based; settings: DU-145, 48 h; in short: as §2
MDA-MB-231 [23] = experiment: Induction of apoptosis in human MDA-MB-231 cells assessed as destructive fragmentation of chromatin at 4 uM after 24 hrs by AO/EB-dual staining based fluorescent microscopic analysis; format: functional, cell-based
In short: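 MDA-MB-231 plated at 1×10^6 cells/mL and treated at 1, 2 or 4 µM, with a DMSO control. Incubation time is given as 48 h in the methods and 24 h in the figure legend. AO and EB added at 10 µg/mL each. Cells viewed within 10 min by fluorescence microscopy (excitation 488 nm, emission 550 nm) at 200×.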

MDA-MB-231 [24] = experiment: Induction of superoxide production in human MDA-MB-231 cells after 48 hrs by mitoSOX red-probe based fluorescent microscopic analysis; format: functional, cell-based
In short: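 Cells were seeded at 1×10^5/well in 24-well plates and left to adhere overnight, then treated at different concentrations (methods: medium removed after 24 h; legend: 48 h treatment). After a PBS wash, cells were loaded with MitoSOX Red in HBSS for 15 min at 37 °C, washed three times with PBS and imaged by fluorescence microscopy against DMSO control.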

With CC(C)n1c(/C=C2/C(=O)Nc3ccc(Br)cc32)nc2ccccc21 the Activity (MDA-MB-231 [1]) was “Dose-dependent effect”, the pIC50 [2] was 5.22 and the selectivity ratio [3] was 8. For the same molecule, the Activity (MDA-MB-231 [4]) was “Dose-dependent effect”, the Activity (MDA-MB-231 [5]) was 32.5% and the selectivity ratio [6] was 17. For the same molecule, the Activity (MDA-MB-231 [7]) was “Active”, the selectivity ratio [8] was 6.5 and the inhibition of growth at 50 µM [9] was > 50%. The pIC50 [10] was 5.06, the Activity (MDA-MB-231 [11]) was “Dose-dependent effect” and the Activity (MDA-MB-231 [12]) was “Dose-dependent effect”. It also gave an Activity (MDA-MB-231 [13]) of 4.4%, a viability at 2 µM (MDA-MB-231 [14]) of 73.6% and an Activity (MDA-MB-231 [15]) of 3.3%. For the same molecule, the Activity [16] was 74.7%, the inhibition of growth at 50 µM [17] was > 50% and the Activity (MDA-MB-231 [18]) was 25.2%. For the same molecule, the IC50 at 48 h [19] was 56.9 µM, the Activity [20] was 64.3% and the inhibition of growth at 50 µM [21] was > 50%. The pIC50 [22] was 5.12, the Activity (MDA-MB-231 [23]) was “Active” and the Activity (MDA-MB-231 [24]) was “Dose-dependent effect”.
